Consider one compound from PubChem BioAssay AID624068 (Broad Institute, 2012).

This test deals with S. cerevisiae W303 JC-1 mitochondrial potential, flow cytometry. The test can be described thus: mitochondrial membrane depolarization in S. cerevisiae W303, mechanism study for C. glabrata antifungal project, flow cytometry, single point, dry powder (AID 624068). Particulars: at 1 µM; active compounds read high. Put shortly:
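System: S. cerevisiae W303-1a yeast / Amount: yeast culture diluted to OD600 0.1 before pre-growth / Buffer or medium: glucose SD-CSM medium / Also added: JC-1 membrane potential dye, 1 µg/mL final / Incubation: 90 min 30 °C pre-growth, 4 h compound / Detection: flow cytometry of JC-1 stained, washed cells, 488 nm excitation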
(Flow cytometry measures light scatter and fluorescence of single cells or particles in a stream.)

Inconclusive results are not listed.

As for `CCOC(=O)N1C(=O)C2(CCCCC2)N(c2ccc(C)cc2)C1=S`, the mitochondrial depolarization score is 27.8.
